Values after ≈ are worked out from the molar mass of the structure shown. Active and inactive are the calls of the source. No cut-off for these calls is given here.
How the values were obtained:
[1] = tested on: Acinetobacter baumannii; assay: Antibacterial activity against Acinetobacter baumannii PFGE type A isolate by microdilution method; type: functional
Procedure, shortened: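 MIC by broth microdilution following CLSI M7-A6; susceptibility interpreted with CLSI breakpoints.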

[2] = tested on: Acinetobacter baumannii; assay: Antibacterial activity against Acinetobacter baumannii PFGE type A isolate by microdilution method in presence of Tazobactam; type: functional
[3] = tested on: Acinetobacter baumannii; assay: Antibacterial activity against Acinetobacter baumannii PFGE type A isolate by microdilution method in presence of Sulbactam; type: functional
[4] = tested on: Acinetobacter baumannii; assay: Antibacterial activity against Acinetobacter baumannii PFGE type A isolate assessed as reduction of MIC by microdilution method in presence of 200 mM NaCl; type: functional
Procedure, shortened: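 Broth microdilution MIC per CLSI M7-A6 with CLSI breakpoints. Carbapenem MICs compared with and without 200 mM NaCl to gauge the oxacillinase contribution. blaOXA-58-carrying PFGE type 1 isolates served as CHDL-positive reference and a blaOXA-58-negative PFGE type 2 isolate as CHDL-negative reference.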

[5] = tested on: Acinetobacter baumannii; assay: Antibacterial activity against Acinetobacter baumannii PFGE type A isolate assessed as reduction of MIC by microdilution method in presence of 200 mg/liter cloxacillin; type: functional, organism-based
Procedure, shortened: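 AmpC contribution was probed by liquid microdilution per CLSI M7-A6. Carbapenem MICs were read with and without 200 mg/liter cloxacillin.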

[6] = tested on: Acinetobacter baumannii; assay: Antibacterial activity against Acinetobacter baumannii PFGE type A isolate by Etest MBL strip method; type: functional
Procedure, shortened: (§1)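 Imipenem MIC and MBL activity were read with Etest MBL strips on all PFGE type A isolates. A. baumannii AC-54/97, an IMP-2 MBL producer, was the MBL-positive reference strain.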

[7] = tested on: Acinetobacter baumannii; assay: Antibacterial activity against imipenem-susceptible Acinetobacter baumannii Ab F PFGE type B transconjugant by microdilution method; type: functional
Procedure, shortened: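 Transconjugants came from filter mating of imipenem-resistant donors Ab 1 or Ab 8 (PFGE type A) with recipient Ab F (PFGE type B). They were selected on brain heart infusion agar with imipenem 16 mg/liter plus trimethoprim-sulfamethoxazole 250 mg/liter. MICs were then read by microdilution per CLSI M7-A6.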

[8] = tested on: Acinetobacter baumannii; assay: Antibacterial activity against Acinetobacter baumannii PFGE type A isolate by Etest MBL strip method in presence of EDTA; type: functional; procedure, shortened: as §1
[9] = tested on: Acinetobacter baumannii; assay: Ratio of MIC for imipenem-susceptible Acinetobacter baumannii Ab F PFGE type B transconjugant to MIC for imipenem-susceptible Acinetobacter baumannii Ab F PFGE type B transconjugant in presence of 200 nM NaCl; type: functional; conditions: in the assay text read “200 mM NaCl” for “200 nM NaCl”
Procedure, shortened: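 Carbapenem MICs measured by liquid microdilution with and without 200 mM NaCl, to gauge the oxacillinase contribution. Controls were blaOXA-58-carrying PFGE type 1 isolates (CHDL-positive) and a blaOXA-58-negative PFGE type 2 isolate (CHDL-negative). Transconjugants came from filter mating into recipient Ab F and were selected on brain heart infusion agar with imipenem 16 mg/liter plus trimethoprim-sulfamethoxazole 250 mg/liter.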

Row | Compound | MIC50 [1] | MIC90 [1] | further results
1 | O=C(O)c1cn(C2CC2)c2cc(N3CCNCC3)c(F)cc2c1=O [CIPROFLOXACIN] | 64 µg/mL (≈ 193 µM) | 250 µg/mL (≈ 754 µM) | –
2 | GENTAMICIN | 125 µg/mL | 250 µg/mL | –
3 | COLISTIN | 2 µg/mL | 4 µg/mL | –
4 | C[C@@H](O)[C@H]1C(=O)N2C(C(=O)O)=C(S[C@@H]3CN[C@H](C(=O)N(C)C)C3)[C@H](C)[C@H]12 [MEROPENEM] | 8 µg/mL (≈ 20.9 µM) | 8 µg/mL (≈ 20.9 µM) | –
5 | CCN1CCN(C(=O)N[C@@H](C(=O)N[C@@H]2C(=O)N3[C@@H]2SC(C)(C)[C@@H]3C(=O)O)c2ccccc2)C(=O)C1=O [PIPERACILLIN] | – | – | MIC [2]: 125 µg/mL; MIC50 [2]: 125 µg/mL; MIC90 [2]: 250 µg/mL
6 | CC1(C)S[C@@H]2[C@H](NC(=O)[C@H](N)c3ccccc3)C(=O)N2[C@H]1C(=O)O [AMPICILLIN] | – | – | MIC [3]: 8 µg/mL; MIC50 [3]: 8 µg/mL; MIC90 [3]: 16 µg/mL
7 | CC(C)(O/N=C(\C(=O)N[C@@H]1C(=O)N2C(C(=O)[O-])=C(C[n+]3ccccc3)CS[C@H]12)c1csc(N)n1)C(=O)O [CEFTAZIDIME] | 250 µg/mL (≈ 457 µM) | 250 µg/mL (≈ 457 µM) | Activity [4]: inactive; Activity [5]: inactive
8 | C[C@@H](O)[C@H]1C(=O)N2C(C(=O)O)=C(SCCNC=N)C[C@H]12 [IMIPENEM ANHYDROUS] | 16 µg/mL (≈ 53.4 µM) | 16 µg/mL (≈ 53.4 µM) | MIC [6]: 8 µg/mL (≈ 26.7 µM); MIC [7]: 16 µg/mL (≈ 53.4 µM); MIC [8]: 4 µg/mL; MIC [4]: 2 µg/mL; Ratio [9]: 8; Activity [5]: inactive
9 | CO/N=C(\C(=O)N[C@@H]1C(=O)N2C(C(=O)[O-])=C(C[N+]3(C)CCCC3)CS[C@H]12)c1csc(N)n1 [CEFEPIME] | 16 µg/mL (≈ 33.3 µM) | 32 µg/mL (≈ 66.6 µM) | MIC [1]: 16 µg/mL (≈ 33.3 µM)
10 | NCC[C@H](O)C(=O)N[C@@H]1C[C@H](N)[C@@H](O[C@H]2O[C@H](CN)[C@@H](O)[C@H](O)[C@H]2O)[C@H](O)[C@H]1O[C@H]1O[C@H](CO)[C@@H](O)[C@H](N)[C@H]1O [AMIKACIN] | 64 µg/mL (≈ 109 µM) | 125 µg/mL (≈ 213 µM) | MIC [1]: 64 µg/mL (≈ 109 µM)

From ChEMBL document CHEMBL1275541, “A plasmid-borne blaOXA-58 gene confers imipenem resistance to Acinetobacter baumannii isolates from a Lebanese hospital” (2008)
